ChEMBL document CHEMBL1126129, “Flavones. 3. Synthesis, biological activities, and conformational analysis of isoflavone derivatives and related compounds” (1992)
Active and inactive are the calls of the source. The calls are words filed in the database; no cut-off is given here.

Legend:
Rattus norvegicus [1] = test: Antiinflammatory activity was measured as %inhibition of carrageenan-induced paw edema in male rats at 50 mg/kg dose; type: functional
In short: (§1)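 Male Sprague-Dawley rats, housed 1 week, 160-200 g at test, groups of six. Dosed orally in 0.5% aqueous methocel 2 h before carrageenan challenge; controls got vehicle. Paw volume measured by mercury plethysmometer immediately and 3 h later. % inhibition = (Δcontrol − Δtest)/Δcontrol × 100, compared with control by analysis of variance. Usually one experiment per compound.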

Rattus norvegicus [2] = test: Antiinflammatory activity was measured as %inhibition of carrageenan-induced paw edema in male rats at 25 mg/kg dose; type: functional; in short: as §1
Rattus norvegicus [3] = test: Antihypertensive activity was measured as decrease in systolic blood pressure in spontaneously hypertensive rats at 75 mg/kg, po 7.5 hours after dosing; type: functional, Artery
In short: (§2)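 Male spontaneously hypertensive rats (Wistar-Kyoto strain), five per dose group. Systolic arterial pressure measured by indirect tail cuff. Dosing was 75 mg/kg po, or 30 mg/kg iv for one analog. Percentage fall in systolic pressure recorded at stated hours after dosing. Significance vs control at p < 0.05; non-significant falls flagged.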

Rattus norvegicus [4] = test: Antihypertensive activity was measured as decrease in systolic blood pressure in spontaneously hypertensive rats at 75 mg/kg, po 5 hours after dosing; type: functional, Artery; in short: as §2
Rattus norvegicus [5] = test: Antihypertensive activity was measured as decrease in systolic blood pressure in spontaneously hypertensive rats at 75 mg/kg, po 24 hours after dosing; type: functional, Artery; in short: as §2
Rattus norvegicus [6] = test: Antihypertensive activity was measured as decrease in systolic blood pressure in spontaneously hypertensive rats at 75 mg/kg, po 2 hours after dosing; type: functional, Artery; in short: as §2
Rattus norvegicus [7] = test: In vivo inhibition of carrageenan-induced paw oedema in rats following 50 mg/kg administration.; type: functional; in short: as §1
Rattus norvegicus [8] = test: Antihypertensive activity was measured as decrease in systolic blood pressure in spontaneously hypertensive rats at 75 mg/kg, po 24 hours after dosing; NS denotes not significant; type: functional, organism-based; design: dose 75 mg/kg; conditions: Artery; in short: as §2
Rattus norvegicus [9] = test: Antihypertensive activity was measured as decrease in systolic blood pressure in spontaneously hypertensive rats at 75 mg/kg, po 7.5 hours after dosing; NS denotes not significant; type: functional, organism-based; design: dose 75 mg/kg; conditions: Artery; in short: as §2
Rattus norvegicus [10] = test: Antihypertensive activity was measured as decrease in systolic blood pressure in spontaneously hypertensive rats at 75 mg/kg, po 5 hours after dosing; NS denotes not significant; type: functional, organism-based; design: dose 75 mg/kg; conditions: Artery; in short: as §2
Rattus norvegicus [11] = test: Antihypertensive activity was measured as decrease in systolic blood pressure in spontaneously hypertensive rats at 75 mg/kg, po 2 hours after dosing; NS denotes not significant; type: functional, organism-based; design: dose 75 mg/kg; conditions: Artery; in short: as §2
Rattus norvegicus [12] = test: Antiinflammatory activity was measured as inhibition of carrageenan-induced paw edema in male rats at 4 mg/kg dose; type: functional; in short: as §1
Rattus norvegicus [13] = test: Antihypertensive activity was measured as decrease in systolic blood pressure in spontaneously hypertensive rats at 30 mg/kg, iv 2 hours after dosing; NS denotes not significant; type: functional, organism-based; design: dose 30 mg/kg; conditions: Artery; in short: as §2
Rattus norvegicus [14] = test: Antiinflammatory activity was measured as inhibition of carrageenan-induced paw edema in male rats at 25 mg/kg dose; type: functional; in short: as §1

| Structure (SMILES) | Decrease in SBP (Rattus norvegicus [3]) [%] | Decrease in SBP (Rattus norvegicus [4]) [%] | inhibition in vivo at 50 mg/kg (Rattus norvegicus [7]) [%] | Decrease in SBP (Rattus norvegicus [11]) | other results |
| --- | --- | --- | --- | --- | --- |
| CC(C)NCC(O)COc1ccc2c(=O)c(-c3ccccc3)c(-c3ccccc3)oc2c1 (stereo not drawn) | 30 | 23 |  |  | inhibition in vivo at 50 mg/kg (Rattus norvegicus [1]): 24.6%; inhibition in vivo at 25 mg/kg (Rattus norvegicus [2]): 32%; Decrease in SBP (Rattus norvegicus [5]): 34%; Decrease in SBP (Rattus norvegicus [6]): 15% |
| COc1c(-c2ccccc2)oc2cc(OCCCNC(C)C)ccc2c1=O |  |  | -2 |  |  |
| O=c1cc(-c2ccccc2)oc2cc(OCCCNC3CCCC3)ccc12 |  |  | 21 |  |  |
| CCCNCCCOc1ccc2c(=O)cc(-c3ccccc3)oc2c1 |  |  | 18 |  |  |
| CC(C)NCC(O)COc1ccc2c(=O)c(-c3ccccc3)c(C3CCCCC3)oc2c1 (stereo not drawn) |  |  | 24 | inactive | Decrease in SBP (Rattus norvegicus [8]): inactive; Decrease in SBP (Rattus norvegicus [9]): inactive; Decrease in SBP (Rattus norvegicus [10]): inactive |
| CC(C)NCC(O)COc1ccc2c(=O)c(-c3ccccc3)coc2c1 (stereo not drawn) | 14 | 11 | 33 | inactive | Decrease in SBP (Rattus norvegicus [5]): 21% |
| Cc1oc2cc(OCC(O)C[N+](C)(C)C(C)C)ccc2c(=O)c1-c1ccccc1.[I-] (stereo not drawn) | 0.1 |  | 36 | inactive | Decrease in SBP (Rattus norvegicus [8]): inactive; Decrease in SBP (Rattus norvegicus [10]): inactive |
| COc1ccc2c(c1)c(CC(=O)O)c(C)n2C(=O)c1ccc(Cl)cc1 [INDOMETHACIN] |  |  |  |  | Inhibition (Rattus norvegicus [12]): 44.6% |
| CC(C)NCCCOc1ccc2c(=O)cc(-c3ccccc3)oc2c1 |  |  | 41 |  |  |
| Cc1oc2cc(OCC(O)CN(C)C(C)C)ccc2c(=O)c1-c1ccccc1 (stereo not drawn) |  |  | 19 | inactive | Decrease in SBP (Rattus norvegicus [8]): inactive; Decrease in SBP (Rattus norvegicus [9]): inactive; Decrease in SBP (Rattus norvegicus [10]): inactive |
| Clc1cccc(Cl)c1NC1=NCCN1 [CLONIDINE] |  | 15 |  |  |  |
| O=c1cc(-c2ccccc2)oc2cc(OCCCNC3CCCCCCC3)ccc12 |  |  | 26 |  |  |
| CC(C)NCC(O)COc1ccc2c(=O)c(-c3ccccc3)c(C(C)C)oc2c1 (stereo not drawn) | 25 | 20 | 28 |  | Decrease in SBP (Rattus norvegicus [5]): 15%; Decrease in SBP (Rattus norvegicus [6]): 18% |
| CCCNCC(O)COc1cccc2c(=O)c(-c3ccccc3)coc12 (stereo not drawn) |  |  |  |  | Decrease in SBP (Rattus norvegicus [13]): inactive |
| CN(C)CCCOc1ccc2c(=O)cc(-c3ccccc3)oc2c1 |  |  | 13 |  |  |
| CC(C)NCC(O)COc1ccc2c(=O)c(-c3ccccc3)c(C(F)(F)F)oc2c1 (stereo not drawn) | 16 | 16 | 28 | inactive | Decrease in SBP (Rattus norvegicus [5]): 20% |
| CCCNCC(O)COc1ccc2c(=O)c(-c3ccccc3)c(C(F)(F)F)oc2c1 (stereo not drawn) | 12 | 11 | 22 | inactive | Decrease in SBP (Rattus norvegicus [5]): 17% |
| CC(C)NCC(O)COc1ccc2c(=O)c(-c3ccccc3)c(Cc3ccccc3)oc2c1 (stereo not drawn) |  |  | -3.4 | inactive | Decrease in SBP (Rattus norvegicus [8]): inactive; Decrease in SBP (Rattus norvegicus [9]): inactive; Decrease in SBP (Rattus norvegicus [10]): inactive |
| CCCCCNCCCOc1ccc2c(=O)cc(-c3ccccc3)oc2c1 |  |  | -9 |  |  |
| Cc1oc2cc(OCC(O)CNC(C)C)ccc2c(=O)c1-c1ccccc1 (stereo not drawn) | 19 | 12 | 19 | inactive | Decrease in SBP (Rattus norvegicus [5]): 17% |
| CC(C)NCC(O)COc1ccc2c(=O)cc(-c3ccccc3)oc2c1 (stereo not drawn) | 23 | 18 |  |  | inhibition in vivo at 50 mg/kg (Rattus norvegicus [1]): 14.5%; Decrease in SBP (Rattus norvegicus [5]): 16%; Decrease in SBP (Rattus norvegicus [6]): 12% |
| CC(C)NCC(O)COc1ccc2c(=O)c(-c3ccccc3)c(-c3ccco3)oc2c1 (stereo not drawn) | 15 |  | 19 | inactive | Decrease in SBP (Rattus norvegicus [8]): inactive; Decrease in SBP (Rattus norvegicus [10]): inactive |
| CC(C)(C)NCCCOc1ccc2c(=O)cc(-c3ccccc3)oc2c1 |  |  | 34 |  |  |
| O=c1c(-c2ccccc2)coc2cc(OCC(O)CNC3CCCCCCC3)ccc12 (stereo not drawn) |  |  | 21 | inactive | inhibition in vivo at 25 mg/kg (Rattus norvegicus [14]): 41%; Decrease in SBP (Rattus norvegicus [8]): inactive; Decrease in SBP (Rattus norvegicus [9]): inactive; Decrease in SBP (Rattus norvegicus [10]): inactive |
